Assay results pooled from the literature.
Compare with care: the assays were run in different laboratories.
Target: Cyclin-dependent kinase 3 (CDK3, Homo sapiens, UniProt Q00526)

Compound | test | setting | remaining binding [%]
COc1cnc(Nc2cccc(S(N)(=O)=O)c2)nc1N1CCN(c2ccccc2)C(=O)C1 | binding, competition with immobilised ligand | 1 µM | 99
O=C(NCC1CCOCC1)c1n[nH]cc1NC(=O)c1c(F)cccc1F | binding, competition with immobilised ligand | 1 µM | 75
c1cncc(-c2cccc(Nc3nccc(NC4CCCCC4)n3)c2)c1 | binding, competition with immobilised ligand | 10 µM | 76
C[C@H]1CCN(c2nccc(-c3cnn4ncccc34)n2)C1 | binding | 1 µM | 86
O=C(NCCCN1CCOCC1)c1ccc(Nc2nccc(-c3cc4ccccc4s3)n2)cc1 | binding, competition with immobilised ligand | 1 µM | 95
CN(C)c1nccc(-c2cnc3ncccn23)n1 | binding | 1 µM | 79
O=C1CCc2cc(Nc3cc(OC4CCOCC4)c([N+](=O)[O-])cc3Cl)ccc2N1 | cell-free assay, competition with immobilised ligand | 1 µM | 100
O=C(c1ccc(Nc2ncc(Cl)c(-c3cc4ccccc4s3)n2)cc1)N1CCC(N2CCCC2)CC1 | binding, competition with immobilised ligand | 1 µM | 48
C[C@H](c1cccc(C#N)c1)n1cc(Cl)cc(C(N)=O)c1=N | cell-free assay, competition with immobilised ligand | 1 µM | 100
c1cnn2ncc(-c3ccnc(N4CCC45COC5)n3)c2c1 | binding | 1 µM | 74
CC(=O)N1CCC(c2ccc(C(=O)NC3=NCCN3)cc2C(F)(F)F)CC1 | cell-free assay, competition with immobilised ligand | 1 µM | 100
N#Cc1ccccc1CSc1nnc2c(n1)[nH]c1ccccc12 | binding, competition with immobilised ligand | 10 µM | 100
Nc1ncc2c(n1)-c1c([nH]c3ccc(C#CC4CC4)cc13)CCCC2 | binding, competition with immobilised ligand | 1 µM | 77
C[C@@H]1CN(c2ccc3ncc(-c4ccc5[nH]nc(C6CC6)c5c4)n3n2)C[C@H](C)O1 | binding, competition with immobilised ligand | 0.5 µM | 90
FC(F)(F)Oc1cccc(-c2cnc3ccc(-c4ccncc4)nn23)c1 | cell-free assay, competition with immobilised ligand | 5 µM | 79
C[C@H](c1ccnc(Nc2nc3ccc(-c4cc(N(C)C)ncn4)cc3[nH]2)c1)N1CCN(C(=O)CC(F)(F)F)CC1 | cell-free assay, competition with immobilised ligand | 0.1 µM | 100
CN(CCCC(F)(F)F)c1nccc(-c2cnn3ncccc23)n1 | binding | 1 µM | 100
CCCOc1ccc([C@@H]2[C@@H](C(=O)O)[C@H](c3ccc4c(c3)OCO4)CN2CC(=O)Nc2c(CC)cccc2CC)cc1 | cell-free assay, competition with immobilised ligand | 1 µM | 100
N[C@@H]1CCN(c2nccc(-c3cnn4ncccc34)n2)C1 | binding | 1 µM | 100
Cc1c(NC(=O)c2cc(C(N)=O)nc3cc(F)ccc23)c(C(F)(F)F)nn1Cc1ccc(C#N)cc1 | cell-free assay, competition with immobilised ligand | 1 µM | 95
CCN1CCN(Cc2ccc(C(=O)Nc3ccc(C)c(Oc4ccc5c(c4)CC(=O)N5)c3)cc2C(F)(F)F)CC1 | binding, competition with immobilised ligand | 1 µM | 100
